According to PubChem BioAssay:
Inconclusive results are not listed. Activity calls are given as the source filed them.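 The calls were made as follows, unless noted: active = viability increase at or above a cutoff of the median across tested compounds plus 3 SD (cut at about 8.5% in these data, passing the limit was not always enough); inconclusive = some gains above the cutoff, reason not given; inactive = the rest.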

Key:
[1] = OD615 S. cerevisiae growth inhibition, permissive medium, pilot counter-assay, permissive growth control for S. cerevisiae lifespan shortening project (AID 705;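 active = growth inhibition above 25% in both replicates, a cutoff set 3 SD above the mean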); conditions: OD615, 24 h, at 10 µM, stronger effect = higher value
How it was run: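 Timing: 24 h exposure, 30 °C / Material: Saccharomyces cerevisiae strain carrying genetically modified DeaD replicative-lifespan system / Signal: OD at 615 nm / Compound: 10 µM single dose, 0.25% DMSO / Medium: SC raffinose/galactose permissive medium / Evaluation: reduction in yeast growth (OD615)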

[2] = Restrictive medium S. cerevisiae growth inhibition, OD615, pilot screen of yeast lifespan reduction project, restrictive growth control (AID 706;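 active = growth inhibition above a set limit, 3 SD over mean compound inhibition, in both replicates, cut at about 43% in these data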;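 also: modified DeaD lifespan yeast strain shifted to restrictive glucose medium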); conditions: OD615, 48 h, at 10 µM, stronger effect = higher value
How it was run: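 System: Engineered S. cerevisiae DeaD strain | Detection: OD615 | Buffer or medium: CSMM-D glucose medium | Doses: 10 µM compound, 0.25% DMSO | Timing: 4 h pre-growth plus 48 h compound exposure, 30 °C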

[3] = viability gain of MRP-1-high H69AR cells under doxorubicin, pilot screen, MRP-1 activator project, CellTiter-Glo, duplicate (AID 807); conditions: H69AR viability with doxorubicin, CellTiter-Glo luminescence; at 10 µM; stronger effect = higher value;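 also: compound pretreatment 18-22 h then 72 h combined with doxorubicin; 0% = doxorubicin alone and 100% = vehicle without doxorubicin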
[4] = growth suppression of beta-catenin knockout HCT116, pilot screen, human colon tumor cells (AID 823;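 active = cell viability at or below a set limit in both duplicate runs, the limit being the all-compound median minus 4 SD, cut at about 23% in these data, passing the limit was not always enough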;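 also: 0% = wells killed by 20 µM Hyamine and 100% = untreated DMSO cell wells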); conditions: CellTiter-Glo, 60 h, at 10 µM, stronger effect = lower value
[5] = growth suppression of PTEN-deleted HCT116, pilot screen, cell-based, HCT116 clonal line, CellTiter-Glo (AID 824;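 active = viability at or below 27.92% in each of two runs, the all-compound median minus 4 SD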;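 also: 0% = 20 µM Hyamine control and 100% = vehicle cell control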); conditions: 60 h, at 10 µM, stronger effect = lower value
[6] = inhibitors of the yeast RAM network, pilot screen, dse1pr::URA3 reporter, 5-FOA selection (AID 869;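 active = inhibition over a set limit, the all-compound mean plus 3 SD, in both replicate runs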;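 also: 0% = DMSO wells with no growth and 100% = 10 µM 1-NA-PP1 with full growth; RAM network block rescues cells from 5-FOA so hits raise OD615 growth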); conditions: S. cerevisiae dse1pr::URA3 5-FOA growth, OD615, 2 d, at 10 µM, stronger effect = higher value
[7] = RAM signaling pathway blockade in yeast – S. cerevisiae, Pdr1DBD-CYC8 efflux-inhibited sensitized strain, primary screen (AID 1298;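 active = RAM network inhibition above 8.4% in each of two replicates, 3 SD over the compound average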;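 also: 0% = DMSO untreated cells without growth and 100% = 10 µM 1-NA-PP1 full growth; higher means more yeast growth rescued from 5-FOA killing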); conditions: S. cerevisiae cbk1-as DSE1-URA3 strain, 5-FOA growth OD615, 2 d; at 50 µM; stronger effect = higher value

CC12CN3CC(C)(CN(C1)C3c1ccco1)C2=O (stereo unspecified)
inactive: growth inhibition [1] -8.88% | growth inhibition [2] -8.04% | viability increase [3] -0.55% | viability [4] 95.6% | viability [5] 99.6% | inhibition [6] 2.1% | RAM network inhibition [7] 2.07%

O/N=C1\CCC2CN(C3CCCCC3)CC2C1 (stereo unspecified)
inactive: growth inhibition [1] 8.11% | growth inhibition [2] -1.4% | viability increase [3] -1.85% | viability [4] 109% | viability [5] 97.9% | inhibition [6] 0.775% | RAM network inhibition [7] 0.94%

O=C(CN1CC(c2ccccc2)CC1=O)Nc1cccc(F)c1 (stereo unspecified)
inactive: growth inhibition [1] -10.1% | growth inhibition [2] -5.42% | viability increase [3] -4.37% | viability [4] 98.3% | viability [5] 96.5% | inhibition [6] 1.39% | RAM network inhibition [7] 4.67%

Cc1nn(C2CCOC(C)(C)C2)c2c1C(c1ccc3c(c1)OCO3)SCC(=O)N2 (stereo unspecified)
inactive: growth inhibition [1] 7.63% | growth inhibition [2] 14.5% | viability increase [3] -0.34% | viability [4] 97% | inhibition [6] 0.985% | RAM network inhibition [7] 1.2%

Cc1cc(OCC(=O)NC2CCS(=O)(=O)C2)c2c3c(c(=O)oc2c1)CCC3 (stereo unspecified)
inactive: growth inhibition [1] -13.3% | growth inhibition [2] -15.4% | viability increase [3] -5.3% | viability [4] 87.2% | inhibition [6] 1.55% | RAM network inhibition [7] 2.75%

O=c1cccc2n1CC1CC2CN(c2ncnc3c2cnn3-c2ccccc2)C1 (stereo unspecified)
inactive: growth inhibition [1] -14.6% | growth inhibition [2] -18.5% | viability increase [3] -1.4% | viability [4] 101% | viability [5] 101% | inhibition [6] 1.7% | RAM network inhibition [7] 1.58%

COc1ccc(C2C(C(=O)N3CCC4(CC3)OCCO4)CC(=O)N2c2ccc(OC)cc2)cc1 (stereo unspecified)
inactive: growth inhibition [1] -8.58% | growth inhibition [2] -2.57% | viability increase [3] -3.2% | viability [5] 103% | inhibition [6] 1% | RAM network inhibition [7] 5.09%
